# Results taken from ChEMBL document CHEMBL3627671, “Novel derivatives of nitro-substituted salicylic acids: Synthesis, antimicrobial activity and cytotoxicity” (Bioorg Med Chem, 2015).
# How the values were obtained:
# Type in all cases: functional
# Aspergillus fumigatus [1] = assay: Antifungal activity against Aspergillus fumigatus 231 after 48 hrs by microdilution broth method; settings: Aspergillus fumigatus, 231, 48 h
# Outline: (§1)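 CLSI M27-A3 broth microdilution in RPMI 1640 with glutamine, buffered to pH 7.0 with MOPS; DMSO diluent. Yeast inoculum 5 × 10^3 ± 0.2 CFU/mL. Moulds grown on Sabouraud agar 3–10 days before spore harvest, final inoculum 0.5-5 × 10^4 CFU/mL, checked in a Bürker chamber. Incubated dark, humid, 35 °C, read at 24 and 48 h visually and at 540 nm. MIC taken as ≥80% (yeasts) or ≥50% (filamentous) growth reduction versus control.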
# Klebsiella pneumoniae [2] = assay: Antibacterial activity against ESBL-positive Klebsiella pneumoniae J 14368/08 after 48 hrs by microdilution broth method; settings: J 14368/08, 48 h
# Outline: (§2)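 Mueller-Hinton broth microdilution (modified M07-A07), pH 7.4 (±0.2). Compounds dissolved in DMSO, tested at final 500 to 0.49 µmol/L. Inoculum in sterile water matched to 0.5 McFarland. Incubated in the dark, humid atmosphere, 35 °C, read at 24 and 48 h visually and at 540 nm. MIC taken as ≥95% growth reduction (IC95) versus control.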
# Candida albicans [3] = assay: Antifungal activity against Candida albicans ATCC 44859 after 48 hrs by microdilution broth method; settings: ATCC 44859, 48 h; outline: as §1
# [4] = system: Mycobacterium tuberculosis; assay: Antimycobacterial activity against Mycobacterium tuberculosis H37Rv 331/88 after 14 days; settings: H37Rv 331/88, 336 h
# Enterococcus sp. [5] = assay: Antibacterial activity against Enterococcus sp. J 14365/08 after 24 hrs by microdilution broth method; settings: J 14365/08, 24 h; outline: as §2
# Staphylococcus aureus [6] = assay: Antibacterial activity against Staphylococcus aureus CCM 4516/08 after 48 hrs by microdilution broth method; settings: CCM 4516/08, 48 h
# Lichtheimia corymbifera [7] = assay: Antifungal activity against Absidia corymbifera 272 after 48 hrs by microdilution broth method; settings: Lichtheimia corymbifera, 272, 48 h; outline: as §1
# Mycobacterium kansasii [8] = assay: Antimycobacterial activity against Mycobacterium kansasii 6509/96 after 14 days; settings: 6509/96, 336 h
# Outline: (§3)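 Šula's semisynthetic medium micromethod at 37 °C, read after 7, 14 and 21 days. The 1.0 McFarland suspension was diluted 10^-4. MIC determined. 6509/96 is a clinical isolate.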
# Candida tropicalis [9] = assay: Antifungal activity against Candida tropicalis 156 after 48 hrs by microdilution broth method; settings: Candida tropicalis, 156, 48 h; outline: as §1
# Klebsiella pneumoniae [10] = assay: Antibacterial activity against ESBL-positive Klebsiella pneumoniae J 14368/08 after 24 hrs by microdilution broth method; settings: J 14368/08, 24 h; outline: as §2
# Pichia kudriavzevii [11] = assay: Antifungal activity against Candida krusei E28 after 24 hrs by microdilution broth method; settings: E28, 24 h; outline: as §1
# Staphylococcus aureus [12] = assay: Antibacterial activity against methicillin-resistant Staphylococcus aureus H 5996/08 after 48 hrs by microdilution broth method; settings: H 5996/08, 48 h
# Nakaseomyces glabratus [13] = assay: Antifungal activity against Candida glabrata 20/I after 24 hrs by microdilution broth method; outline: as §1
# Klebsiella pneumoniae [14] = assay: Antibacterial activity against Klebsiella pneumoniae D 11750/08 after 24 hrs by microdilution broth method; settings: D 11750/08, 24 h; outline: as §2
# Mycobacterium kansasii [15] = assay: Antimycobacterial activity against Mycobacterium kansasii 6509/96 after 21 days; settings: 6509/96, 504 h; outline: as §3
# Mycobacterium kansasii [16] = assay: Antimycobacterial activity against Mycobacterium kansasii 235/80 after 14 days; settings: 235/80, 336 h; outline: as §3
# [17] = system: Staphylococcus epidermidis; assay: Antibacterial activity against Staphylococcus epidermidis H 6966/08 after 48 hrs by microdilution broth method; settings: H 6966/08, 48 h; outline: as §2
# Staphylococcus aureus [18] = assay: Antibacterial activity against methicillin-resistant Staphylococcus aureus H 5996/08 after 24 hrs by microdilution broth method; settings: H 5996/08, 24 h
# Trichosporon asahii [19] = assay: Antifungal activity against Trichosporon asahii 1188 after 48 hrs by microdilution broth method; settings: Trichosporon asahii, 1188, 48 h; outline: as §1
# [20] = system: Trichophyton mentagrophytes; assay: Antifungal activity against Trichophyton mentagrophytes 445 after 24 hrs by microdilution broth method; settings: Trichophyton mentagrophytes, 445, 24 h
# Escherichia coli [21] = assay: Antibacterial activity against Escherichia coli CCM4517 after 24 hrs by microdilution broth method; settings: CCM4517, 24 h; outline: as §2
# Klebsiella pneumoniae [22] = assay: Antibacterial activity against Klebsiella pneumoniae D 11750/08 after 48 hrs by microdilution broth method; settings: D 11750/08, 48 h; outline: as §2
# Mycobacterium kansasii [23] = assay: Antimycobacterial activity against Mycobacterium kansasii 235/80 after 7 days; settings: 235/80, 168 h; outline: as §3
# Lichtheimia corymbifera [24] = assay: Antifungal activity against Absidia corymbifera 272 after 24 hrs by microdilution broth method; settings: Lichtheimia corymbifera, 272, 24 h; outline: as §1
# [25] = system: Mycobacterium tuberculosis; assay: Antimycobacterial activity against Mycobacterium tuberculosis H37Rv 331/88 after 21 days; settings: H37Rv 331/88, 504 h
# Aspergillus fumigatus [26] = assay: Antifungal activity against Aspergillus fumigatus 231 after 24 hrs by microdilution broth method; settings: Aspergillus fumigatus, 231, 24 h; outline: as §1
# Enterococcus sp. [27] = assay: Antibacterial activity against Enterococcus sp. J 14365/08 after 48 hrs by microdilution broth method; settings: J 14365/08, 48 h; outline: as §2
# Trichosporon asahii [28] = assay: Antifungal activity against Trichosporon asahii 1188 after 24 hrs by microdilution broth method; settings: Trichosporon asahii, 1188, 24 h; outline: as §1
# Candida albicans [29] = assay: Antifungal activity against Candida albicans ATCC 44859 after 24 hrs by microdilution broth method; settings: ATCC 44859, 24 h; outline: as §1
# Escherichia coli [30] = assay: Antibacterial activity against Escherichia coli CCM4517 after 48 hrs by microdilution broth method; settings: CCM4517, 48 h; outline: as §2
# Mycobacterium avium [31] = assay: Antimycobacterial activity against Mycobacterium avium 330/80 after 14 days; settings: 330/80, 336 h
# Mycobacterium kansasii [32] = assay: Antimycobacterial activity against Mycobacterium kansasii 6509/96 after 7 days; settings: 6509/96, 168 h; outline: as §3
# [33] = system: Staphylococcus epidermidis; assay: Antibacterial activity against Staphylococcus epidermidis H 6966/08 after 24 hrs by microdilution broth method; settings: H 6966/08, 24 h; outline: as §2
# Mycobacterium avium [34] = assay: Antimycobacterial activity against Mycobacterium avium 330/80 after 21 days; settings: 330/80, 504 h
# Pseudomonas aeruginosa [35] = assay: Antibacterial activity against Pseudomonas aeruginosa CCM 1961 after 24 hrs by microdilution broth method; settings: CCM 1961, 24 h; outline: as §2
# Candida tropicalis [36] = assay: Antifungal activity against Candida tropicalis 156 after 24 hrs by microdilution broth method; settings: Candida tropicalis, 156, 24 h; outline: as §1
# Staphylococcus aureus [37] = assay: Antibacterial activity against Staphylococcus aureus CCM 4516/08 after 24 hrs by microdilution broth method; settings: CCM 4516/08, 24 h
# Mycobacterium kansasii [38] = assay: Antimycobacterial activity against Mycobacterium kansasii 235/80 after 21 days; settings: 235/80, 504 h; outline: as §3
# Pseudomonas aeruginosa [39] = assay: Antibacterial activity against Pseudomonas aeruginosa CCM 1961 after 48 hrs by microdilution broth method; settings: CCM 1961, 48 h; outline: as §2
# [40] = system: Trichophyton mentagrophytes; assay: Antifungal activity against Trichophyton mentagrophytes 445 after 48 hrs by microdilution broth method; settings: Trichophyton mentagrophytes, 445, 48 h
# Pichia kudriavzevii [41] = assay: Antifungal activity against Candida krusei E28 after 48 hrs by microdilution broth method; settings: E28, 48 h; outline: as §1
# Nakaseomyces glabratus [42] = assay: Antifungal activity against Candida glabrata 20/I after 48 hrs by microdilution broth method; outline: as §1
structure (smiles),measurement,setting,value
O=C(Nc1cccc([N+](=O)[O-])c1)c1cc([N+](=O)[O-])ccc1O,MIC,Aspergillus fumigatus [1],> 250 µM
same,MIC,Klebsiella pneumoniae [2],> 500 µM
same,MIC,Candida albicans [3],> 250 µM
same,MIC,[4],62.5 µM
same,MIC,Enterococcus sp. [5],> 500 µM
same,MIC,Staphylococcus aureus [6],500 µM
same,MIC,Lichtheimia corymbifera [7],> 250 µM
same,MIC,Mycobacterium kansasii [8],125 µM
same,MIC,Candida tropicalis [9],> 250 µM
same,MIC,Klebsiella pneumoniae [10],> 500 µM
same,MIC,Pichia kudriavzevii [11],> 250 µM
same,MIC,Staphylococcus aureus [12],500 µM
same,MIC,Nakaseomyces glabratus [13],> 250 µM
same,MIC,Klebsiella pneumoniae [14],> 500 µM
same,MIC,Mycobacterium kansasii [15],125 µM
same,MIC,Mycobacterium kansasii [16],62.5 µM
same,MIC,[17],500 µM
same,MIC,Staphylococcus aureus [18],500 µM
same,MIC,Trichosporon asahii [19],> 250 µM
same,MIC,[20],> 250 µM
same,MIC,Escherichia coli [21],> 500 µM
same,MIC,Klebsiella pneumoniae [22],> 500 µM
same,MIC,Mycobacterium kansasii [23],16 µM
same,MIC,Lichtheimia corymbifera [24],> 250 µM
same,MIC,[25],62.5 µM
same,MIC,Aspergillus fumigatus [26],> 250 µM
same,MIC,Enterococcus sp. [27],> 500 µM
same,MIC,Trichosporon asahii [28],> 250 µM
same,MIC,Candida albicans [29],> 250 µM
same,MIC,Escherichia coli [30],> 500 µM
same,MIC,Mycobacterium avium [31],125 µM
same,MIC,Mycobacterium kansasii [32],62.5 µM
same,MIC,[33],500 µM
same,MIC,Mycobacterium avium [34],125 µM
same,MIC,Pseudomonas aeruginosa [35],> 500 µM
same,MIC,Candida tropicalis [36],> 250 µM
same,MIC,Staphylococcus aureus [37],500 µM
same,MIC,Mycobacterium kansasii [38],125 µM
same,MIC,Pseudomonas aeruginosa [39],> 500 µM
same,MIC,[40],> 250 µM
same,MIC,Pichia kudriavzevii [41],> 250 µM
same,MIC,Nakaseomyces glabratus [42],> 250 µM
O=C(Nc1ccc([N+](=O)[O-])cc1)c1ccc([N+](=O)[O-])cc1O,MIC,Aspergillus fumigatus [1],> 500 µM
same,MIC,Klebsiella pneumoniae [2],> 500 µM
same,MIC,Candida albicans [3],> 500 µM
same,MIC,[4],8 µM
same,MIC,Enterococcus sp. [5],500 µM
same,MIC,Staphylococcus aureus [6],62.5 µM
same,MIC,Lichtheimia corymbifera [7],> 500 µM
same,MIC,Mycobacterium kansasii [8],32 µM
same,MIC,Candida tropicalis [9],> 500 µM
same,MIC,Klebsiella pneumoniae [10],500 µM
same,MIC,Pichia kudriavzevii [11],> 500 µM
same,MIC,Staphylococcus aureus [12],31.2 µM
same,MIC,Nakaseomyces glabratus [13],> 500 µM
same,MIC,Klebsiella pneumoniae [14],500 µM
same,MIC,Mycobacterium kansasii [15],32 µM
same,MIC,Mycobacterium kansasii [16],16 µM
same,MIC,[17],62.5 µM
same,MIC,Staphylococcus aureus [18],31.2 µM
same,MIC,Trichosporon asahii [19],> 500 µM
same,MIC,[20],> 500 µM
same,MIC,Escherichia coli [21],500 µM
same,MIC,Klebsiella pneumoniae [22],> 500 µM
same,MIC,Mycobacterium kansasii [23],8 µM
same,MIC,Lichtheimia corymbifera [24],> 500 µM
same,MIC,[25],16 µM
same,MIC,Aspergillus fumigatus [26],> 500 µM
same,MIC,Enterococcus sp. [27],> 500 µM
same,MIC,Trichosporon asahii [28],> 500 µM
same,MIC,Candida albicans [29],> 500 µM
same,MIC,Escherichia coli [30],> 500 µM
same,MIC,Mycobacterium avium [31],62.5 µM
same,MIC,Mycobacterium kansasii [32],32 µM
same,MIC,[33],62.5 µM
same,MIC,Mycobacterium avium [34],62.5 µM
same,MIC,Pseudomonas aeruginosa [35],500 µM
same,MIC,Candida tropicalis [36],> 500 µM
same,MIC,Staphylococcus aureus [37],62.5 µM
same,MIC,Mycobacterium kansasii [38],32 µM
same,MIC,Pseudomonas aeruginosa [39],> 500 µM
same,MIC,[40],> 500 µM
same,MIC,Pichia kudriavzevii [41],> 500 µM
same,MIC,Nakaseomyces glabratus [42],> 500 µM
